Screening data (PubChem)
Most compounds without a hit are left out; they make up all but 3.7% or so of the library.
KCNK3 inh = human KCNK3 channel inhibition, primary screen | AID 602410 | B-score at 10 µM | CHO-KCNK3 thallium flux, FluxOR fluorescence; active compounds read low | 0.84% of 340,000 active;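 active means B-score under library mean minus 4 SD, starting fluorescence ratio at most library mean plus 5 SD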;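 further: more negative B-score means stronger inhibition of thallium flux through KCNK3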
KCNQ1 block = inhibitors of human KCNQ1 potassium channel | P51787 | CHO-K1 KCNQ1, FluxOR thallium flux fluorescence; active compounds read high | B-score at 10 µM | 1.3% of 310,000 active | AID 2642;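 active means compounds whose thallium flux B-score, printed positive for inhibition, exceeds three library SD while starting fluorescence stays within three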;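 further: channel opened by potassium depolarization with thallium stimulus after 20 min compound exposure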
Kir21 block = inhibitors of mouse Kir2.1 inward-rectifier potassium channel; P35561; HEK293-Kir2.1, FluxOR thallium flux fluorescence; active compounds read low; B-score at 10 µM; 0.85% of 310,000 active;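 active means fluorescence ratio B-score at or below minus 3 SD of library scores, with starting-brightness B-score within 2 SD, cut at about -4.2 in these data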;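 further: channel flux triggered by added potassium and thallium sulfate stimulus; B-score of peak minus minimum fluorescence over baseline after thallium stimulus; more negative B-score means stronger Kir2.1 block with less thallium influx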
hERG rescue = shields human hERG channel from block by proarrhythmic agents; Q12809; CHO-hERG, FluxOR thallium flux, dofetilide IC70 present; activation (rescue from dofetilide block), less the hit threshold, % at 10 µM; 0.51% of 310,000 active; AID 1511;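 active means activation above the mean of controls blocked by dofetilide plus 5 SD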;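 further: thallium influx through hERG after potassium depolarization seen as dye fluorescence rise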
KCNK9 inh = human KCNK9 channel inhibition; 1.2% of 310,000 active; Q9NPC2; HEK293 KCNK9, FluxOR thallium flux fluorescence; active compounds read low; B-score at 10 µM; AID 488922;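 active means ratio B-score over 3 SD below the library mean, with starting fluorescence within 5 SD of its mean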;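 further: negative B-score means less thallium flux so channel inhibition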
KCNQ1 pot = potentiates or activates the human KCNQ1 potassium channel; P51787; CHO-K1 KCNQ1, thallium flux FluxOR fluorescence; active compounds read high; B-score at 10 µM; 0.35% of 310,000 active; AID 2648;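 active means fluorescence ratio B-score, a plate-corrected score, at least three library SD, with initial intensity B-score within 5 SD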
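Test system: CHO-K1 cells stably expressing KCNQ1 / Medium: assay buffer / Also added: depolarizing K+/Tl+ stimulus, K2SO4 and Tl2SO4 each 12.5 mM in 5x stock / Incubation: 90 min dye loading and 20 min compound exposure, both at room temperature / Signal: thallium influx via FluxOR fluorescence, kinetic imaging / Evaluation: B score of baseline-normalized fluorescence ratio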
KCNQ1 block val = reconfirmed blocker of the human KCNQ1 potassium channel. shares compounds with KCNQ1 block. KCNQ1 cell line, FluxOR thallium flux fluorescence. inhibition, % at 10 µM. 93% of 1,600 active. AID 588353;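 active means primary screen active, with duplicate mean exceeding buffer control mean plus 3 SD of buffer wells, cut at about 28% in these data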;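 further: 0% = buffer control ratio and 100% = XE991 inhibitor control ratio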
CHO Tl flux = activity in parental CHO cells lacking KCNQ1; shares compounds with KCNQ1 block; parental CHO-K1, FluxOR thallium flux fluorescence ratio; active compounds read low; zero means no signal rise above baseline; fluorescence ratio (Tl flux) at 10 µM; 21% of 1,600 active; AID 588366;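 active means mean of duplicate thallium-flux fluorescence ratios in parental host cells more than 5 SD below the buffer control mean, cut at about 0.38 in these data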;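 further: ratio is peak minus minimum fluorescence divided by baseline fluorescence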
KCNQ1 ephys val = confirmation of human KCNQ1 potassium channel inhibitors by electrophysiology; calls only at 10 µM; shares compounds with KCNQ1 block; KCNQ1-CHO cells, automated patch clamp current; 20% of 490 active; AID 624120;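 active means KCNQ1 current drop exceeding 3 SD of negative control wells, seen in both duplicate runs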;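 further: steady state current during a 2 s step from -80 to +40 mV; negative values mean current inhibition and positive values mean potentiation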
KCNQ2 spec = KCNQ1 inhibitor that also blocks rat KCNQ2 channel; shares compounds with KCNQ1 block; KCNQ2 cells, FluxOR thallium flux fluorescence; inhibition, % at 10 µM; 71% of 1,600 active;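 active means mean percent inhibition of the KCNQ2 thallium signal more than 5 SD above the buffer-only control wells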;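 further: KCNQ2 expressed in CHO cells; 0% = buffer control wells and 100% = XE-991 inhibitor control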
Target sequence (O88943 whole entry, looked up): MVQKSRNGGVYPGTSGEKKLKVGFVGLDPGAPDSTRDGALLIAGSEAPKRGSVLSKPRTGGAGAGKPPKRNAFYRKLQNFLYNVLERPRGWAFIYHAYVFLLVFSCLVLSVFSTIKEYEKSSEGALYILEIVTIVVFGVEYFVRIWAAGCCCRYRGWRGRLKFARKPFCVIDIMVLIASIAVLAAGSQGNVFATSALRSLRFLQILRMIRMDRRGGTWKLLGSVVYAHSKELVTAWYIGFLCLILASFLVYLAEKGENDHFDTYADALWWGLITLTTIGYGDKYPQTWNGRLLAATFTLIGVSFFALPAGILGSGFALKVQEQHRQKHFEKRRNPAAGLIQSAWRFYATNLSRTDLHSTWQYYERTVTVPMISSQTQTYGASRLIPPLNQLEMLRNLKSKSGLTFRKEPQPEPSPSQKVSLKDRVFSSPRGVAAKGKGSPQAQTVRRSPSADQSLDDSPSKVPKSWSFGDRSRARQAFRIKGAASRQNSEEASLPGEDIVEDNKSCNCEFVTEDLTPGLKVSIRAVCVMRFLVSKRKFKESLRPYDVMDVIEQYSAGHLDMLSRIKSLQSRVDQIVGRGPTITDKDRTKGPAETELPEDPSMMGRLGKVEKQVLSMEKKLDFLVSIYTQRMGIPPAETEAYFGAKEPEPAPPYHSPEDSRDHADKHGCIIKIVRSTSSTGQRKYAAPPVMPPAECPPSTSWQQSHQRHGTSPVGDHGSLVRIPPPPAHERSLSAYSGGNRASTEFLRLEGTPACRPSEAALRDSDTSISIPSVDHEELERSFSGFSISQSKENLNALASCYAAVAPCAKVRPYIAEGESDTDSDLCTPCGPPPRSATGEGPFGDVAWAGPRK
KCNQ1 KCNE1 spec = human KCNQ1/KCNE1 inhibition in KCNQ1 specificity screen; inhibition, % at 10 µM; shares compounds with KCNQ1 block; 77% of 1,600 active; KCNQ1/KCNE1 cells, FluxOR thallium flux fluorescence;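 active means mean percent inhibition of duplicate wells above the buffer-only control mean plus 3 SD of those controls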;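 further: 0% = buffer only wells and 100% = XE-991 inhibitor control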
KCNK9 block conf = human KCNK9 inhibitor confirmation; shares compounds with KCNK9 inh; HEK293 KCNK9 cells, FluxOR thallium flux fluorescence; inhibition, % at 10 µM; 43% of 4,900 active;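 active means thallium signal inhibited by more than 5 SD of the compound-free buffer control wells, on both duplicate plates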;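 further: 0% = assay buffer control wells without compound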
Kir2-1 spec = mouse Kir2.1 off-target activity of KCNK9 modulators | shares compounds with KCNK9 inh | Kir2.1 cells, FluxOR thallium flux fluorescence | inhibition, % at 10 µM | 4% of 4,900 active | AID 492993;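 active means thallium signal drop more than 5 SD beyond the mean of the no-compound control wells, seen in both duplicate plates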;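 further: signal is fluorescence rise after thallium addition divided by baseline fluorescence; plate controls were assay buffer only for no effect and full block by chlorpromazine control for full effect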
HEK293 Tl ctr = second counter-screen for KCNK9 modulators: effect in non-induced cells | shares compounds with KCNK9 inh | non-induced KCNK9-HEK293, FluxOR thallium flux | inhibition, % at 10 µM | 40% of 4,900 active;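 active means thallium signal drop beyond 5 SD of the untreated control mean, on both duplicate plates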;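 further: plate controls were buffer only IC0 wells for no effect and SID17386958 at its maximal inhibitory level for full effect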
KCNK3 inh conf = confirmation of human KCNK3 two-pore domain potassium channel inhibitors. AID 651638. ratio percent of control, % at 10 µM. CHO-KCNK3 thallium flux, FluxOR fluorescence; 0% buffer, 100% carvedilol maximal block. shares compounds with KCNK3 inh. 99% of 2,400 active;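 active means ratio percent of control, averaged over triplicates, above buffer control mean plus 5 SD, cut at about 64% in these data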;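 further: ratio is the fluorescence rise from min to max over baseline after thallium stimulus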
KCNK3 uninduced = KCNK3 inhibitor counter-screen hit in non-induced cells | shares compounds with KCNK3 inh | non-induced KCNK3 parental cells, FluxOR thallium flux; active compounds read low | thallium flux ratio (lower = more inhibition) at 10 µM | 40% of 2,400 active | AID 651747;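 active means thallium flux ratio, averaged over three wells, more than 5 SD below the buffer control mean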;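 further: host cells are CHO cells without KCNK3 induction; ratio is peak minus trough fluorescence over baseline then normalized to buffer controls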
* hit, by the source's call.

CCOC(=O)c1sc(-c2ccc(F)cc2)cc1NC(=O)Nc1ccccc1OC was read as KCNK3 inh inactive, KCNQ1 block inactive, Kir21 block -0.67, hERG rescue -9.3, KCNK9 inh inactive and KCNQ1 pot inactive.
Cc1ccc2c(CN(C)Cc3ccc(OC(F)F)cc3)cc(=O)oc2c1C was read as KCNK3 inh -10.2*, KCNQ1 block 11*, Kir21 block 0.56, hERG rescue -20.8, KCNK9 inh inactive, KCNQ1 pot inactive, KCNQ1 block val 127.5*, CHO Tl flux 0.466, KCNQ1 ephys val inactive, KCNQ2 spec 101.3%*, KCNQ1 KCNE1 spec 135.0%*, KCNK3 inh conf 126.3* and KCNK3 uninduced 0.149*.
`Cc1cccc2sc(NC(=O)C3CC3)nc12` gave KCNK3 inh inactive, KCNQ1 block inactive, Kir21 block 0.92, hERG rescue -4.6, KCNK9 inh inactive and KCNQ1 pot inactive.
For Cc1cccc(C)c1NC(=O)CNC(=O)CNC(=O)Cc1cccc2ccccc12 the results were KCNK3 inh inactive.
Cc1c(C(=O)Nc2cccc(Cl)c2)c2ccccn2c1CCc1ccncc1 was read as KCNK3 inh -10.3*, KCNQ1 block 9*, Kir21 block -1.92, hERG rescue -11.0, KCNK9 inh inactive, KCNQ1 pot inactive, KCNQ1 block val 159.0*, CHO Tl flux 0.356*, KCNQ2 spec 122.7%*, KCNQ1 KCNE1 spec active, KCNK3 inh conf 133.7* and KCNK3 uninduced 0.12*.
CCn1cnc2scc(-c3ccccc3)c2c1=O was read as KCNK3 inh inactive, KCNQ1 block inactive, Kir21 block 0.05, hERG rescue -10.3, KCNK9 inh inactive and KCNQ1 pot inactive.
`CNc1nc(SCc2ccc(C)cc2)nc2c1CCCC2` gave KCNK3 inh -10.8*, KCNQ1 block 10*, Kir21 block 1.51, hERG rescue -8.7, KCNK9 inh inactive, KCNQ1 pot inactive, KCNQ1 block val 129.5*, CHO Tl flux 0.442, KCNQ1 ephys val inactive, KCNQ2 spec 101.0%*, KCNQ1 KCNE1 spec 102.0%*, KCNK3 inh conf 134.0* and KCNK3 uninduced 0.148*.
`CCOC(=O)CN(C(=O)COc1nc(-c2ccccc2)cc(C)c1C#N)c1ccc(C)cc1` gave KCNK3 inh inactive, KCNQ1 block inactive, Kir21 block -0.94, hERG rescue -9.9, KCNK9 inh inactive, KCNQ1 pot inactive, KCNK9 block conf inactive, Kir2-1 spec inactive and HEK293 Tl ctr inactive.
For COc1c(C)cc(C(=O)C2CCCN(C(=O)c3ccc4[nH]ccc4c3)C2)cc1C (stereo not drawn) the results were KCNK3 inh inactive, KCNQ1 block inactive, Kir21 block 0.69, hERG rescue -22.1, KCNK9 inh inactive, KCNQ1 pot inactive, KCNK9 block conf inactive, Kir2-1 spec inactive and HEK293 Tl ctr inactive.
Screening c1ccc(C2Nc3ccccc3C3OCCCC23)cc1 (stereo not drawn) returned KCNK3 inh inactive, KCNQ1 block inactive, Kir21 block -3.72, hERG rescue -5.3, KCNK9 inh inactive, KCNQ1 pot inactive, KCNK9 block conf inactive, Kir2-1 spec inactive and HEK293 Tl ctr inactive.
Screening Cc1cccc(NC(=O)CN2CCN(C(=O)c3oc4c(Cl)cccc4c3C)CC2)c1C returned KCNK3 inh inactive.
`CC(C)(C)n1nnnc1C(c1ccc(Cl)cc1)N1CCCc2ccccc21` (stereo not drawn) gave KCNK3 inh inactive, KCNQ1 block 6*, Kir21 block 0.47, hERG rescue -11.1, KCNK9 inh -11.2*, KCNQ1 pot inactive, KCNQ1 block val 82.5*, CHO Tl flux 0.429, KCNQ2 spec 87.7%*, KCNQ1 KCNE1 spec 85.0%*, KCNK9 block conf 55.5%*, Kir2-1 spec inactive, HEK293 Tl ctr 42.0%*, KCNK3 inh conf 130.7* and KCNK3 uninduced 0.133*.
For COc1cc2c(cc1OC)C(c1ccc(-c3ccccc3Cl)o1)=NCC2 the results were KCNK3 inh -12*, KCNQ1 block 12*, Kir21 block 0.01, hERG rescue -31.1, KCNK9 inh inactive, KCNQ1 pot inactive, KCNQ1 block val 136.5*, CHO Tl flux 0.37*, KCNQ2 spec 145.0%*, KCNQ1 KCNE1 spec 196.5%*, KCNK3 inh conf 100.7* and KCNK3 uninduced 0.125*.
CC1CCCN(c2c([N+](=O)[O-])cc(C(=O)O)cc2[N+](=O)[O-])C1 (stereo not drawn) was read as KCNK3 inh inactive, KCNQ1 block inactive, Kir21 block -0.6, hERG rescue -20.2, KCNK9 inh inactive and KCNQ1 pot inactive.
`COCCN1C(=O)/C(=C/c2ccc(Oc3ccc([N+](=O)[O-])cn3)c(OC)c2)SC1=Nc1ccccc1` gave KCNK3 inh inactive, KCNQ1 block inactive, Kir21 block 1.63, hERG rescue -7.2, KCNK9 inh inactive, KCNQ1 pot inactive, KCNK9 block conf inactive, Kir2-1 spec inactive and HEK293 Tl ctr inactive.
